Each block holds one molecule with its values, some of them ahead of it.
How the values were obtained:
[1] = target: T1, Amyloid-beta precursor protein (Homo sapiens, UniProt P05067); assay: Inhibition of amyloid beta 40 peptide (unknown origin) aggregation incubated for 2 hr by ThT fluorescence based spectrofluorimetric analysis
Outline: (§1)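 Aβ40 peptide aggregation enhanced with 2% HFIP; thioflavin T fluorescence read-out; run in triplicate.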

[2] = Cytotoxicity against green monkey Vero 76 cells incubated for 48 to 96 hrs by crystal violet staining assay; format: toxicity, cell-based; settings: green monkey (Chlorocebus sabaeus)
[3] = Cytotoxicity against rat Primary cerebellar granule neuron assessed as cell viability at 10 uM relative to control; format: toxicity, cell-based, Cerebellar granule neurone; settings: primary cerebellar granule neurons, read-out: Activity
[4] = target: T2, Microtubule-associated protein tau (Homo sapiens, UniProt P10636); assay: Inhibition of tau (unknown origin) aggregation expressed in Escherichia coli BL21 (DE3)
Outline: (§2)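 E. coli BL21(DE3) carrying pTARA (T7 RNA polymerase under PBAD) and pRKT42 (four-repeat tau) grown at 37 °C in M9 with 0.5% glucose, antibiotics and 250 μM ThS to OD600 0.6. […] ThS fluorescence ex 430/em 485 nm, normalized to tau-expressing cells (100%) and non-expressing cells (0%); OD600 checked for growth.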
Target sequence in this assay (P10636 whole entry): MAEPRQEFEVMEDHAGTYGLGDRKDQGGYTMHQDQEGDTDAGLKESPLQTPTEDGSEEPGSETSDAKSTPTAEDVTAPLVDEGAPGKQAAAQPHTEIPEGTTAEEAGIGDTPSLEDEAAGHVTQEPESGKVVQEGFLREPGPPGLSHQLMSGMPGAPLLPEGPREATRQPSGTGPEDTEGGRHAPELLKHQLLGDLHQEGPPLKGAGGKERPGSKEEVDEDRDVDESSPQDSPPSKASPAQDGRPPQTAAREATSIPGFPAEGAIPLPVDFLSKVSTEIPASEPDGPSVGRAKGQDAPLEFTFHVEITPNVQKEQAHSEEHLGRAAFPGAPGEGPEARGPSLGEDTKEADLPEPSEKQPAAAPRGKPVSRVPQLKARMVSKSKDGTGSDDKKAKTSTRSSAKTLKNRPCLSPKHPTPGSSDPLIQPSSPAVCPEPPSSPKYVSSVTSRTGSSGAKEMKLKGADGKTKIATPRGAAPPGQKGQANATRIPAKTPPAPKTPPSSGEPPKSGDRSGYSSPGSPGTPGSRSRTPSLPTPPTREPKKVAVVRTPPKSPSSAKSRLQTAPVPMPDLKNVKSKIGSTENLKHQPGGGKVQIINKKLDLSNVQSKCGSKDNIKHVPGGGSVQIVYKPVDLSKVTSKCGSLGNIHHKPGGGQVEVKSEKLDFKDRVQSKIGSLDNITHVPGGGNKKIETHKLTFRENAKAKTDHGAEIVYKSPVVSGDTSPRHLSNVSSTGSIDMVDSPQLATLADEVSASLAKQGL

[5] = Cytotoxicity against human SH-SY5Y cells incubated for 24 hrs by MTT assay; format: toxicity, cell-based
[6] = target: T2, Microtubule-associated protein tau; assay: Inhibition of PHF6 peptide (unknown origin) aggregation at 10 uM measured after 3 hrs by thioflavin T fluorescence based fluorimetric analysis relative to control
Target sequence in this assay (P10636 whole entry, looked up): as the sequence (P10636 whole entry) above

[7] = Cytotoxicity against mouse brain Primary embryonic cortical cell assessed as cell death at 5 uM incubated for 6 hrs by propidium iodide dye based spectrofluorometric analysis relative to control; format: toxicity
Outline: (§3)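 Primary cortical cultures from E16.5 mouse embryo brains, trypsinized, plated on poly-D-lysine, grown in Neurobasal with glutamine, glucose, 5% horse serum and B27; compounds added at 4 DIV. Propidium iodide 30 μM; baseline F1 read 1 h after PI; ex 530/em 645 nm. Fmax after digitonin permeabilization. % death = 100×(Fn−F1)/(Fmax−F1); mean of three independent experiments.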

[8] = target: T2, Microtubule-associated protein tau; assay: Inhibition of tau (unknown origin) aggregation expressed in Escherichia coli BL21 (DE3) at 10 uM relative to control; outline: as §2
Target sequence in this assay (P10636 whole entry): as above

[9] = Cytotoxicity against mouse brain Primary embryonic cortical cell assessed as cell death at 10 uM incubated for 5 hrs by propidium iodide dye based spectrofluorometric analysis relative to control; format: toxicity; outline: as §3
[10] = Cytotoxicity against mouse brain Primary embryonic cortical cell assessed as cell death at 10 uM incubated for 1 hr by propidium iodide dye based spectrofluorometric analysis relative to control; format: toxicity; outline: as §3
[11] = Cytotoxicity against mouse brain Primary embryonic cortical cell assessed as cell death at 2.5 uM incubated for 5 hrs by propidium iodide dye based spectrofluorometric analysis relative to control; format: toxicity; outline: as §3
[12] = Cytotoxicity against mouse brain Primary embryonic cortical cell assessed as cell death at 2.5 uM incubated for 1 hr by propidium iodide dye based spectrofluorometric analysis relative to control; format: toxicity; outline: as §3
[13] = Cytotoxicity against mouse brain Primary embryonic cortical cell assessed as cell death at 30 uM incubated for 4 hrs by propidium iodide dye based spectrofluorometric analysis relative to control; format: toxicity; outline: as §3
[14] = Cytotoxicity against mouse brain Primary embryonic cortical cell assessed as cell death at 10 uM incubated for 3 hrs by propidium iodide dye based spectrofluorometric analysis relative to control; format: toxicity; outline: as §3
[15] = Cytotoxicity against mouse brain Primary embryonic cortical cell assessed as cell death at 30 uM incubated for 5 hrs by propidium iodide dye based spectrofluorometric analysis relative to control; format: toxicity; outline: as §3
[16] = Cytotoxicity against mouse brain Primary embryonic cortical cell assessed as cell death at 10 uM incubated for 6 hrs by propidium iodide dye based spectrofluorometric analysis relative to control; format: toxicity; outline: as §3
[17] = Cytotoxicity against mouse brain Primary embryonic cortical cell assessed as cell death at 5 uM incubated for 5 hrs by propidium iodide dye based spectrofluorometric analysis relative to control; format: toxicity; outline: as §3
[18] = Cytotoxicity against mouse brain Primary embryonic cortical cell assessed as cell death at 2.5 uM incubated for 24 hrs by propidium iodide dye based spectrofluorometric analysis relative to control; format: toxicity; outline: as §3
[19] = Cytotoxicity against mouse brain Primary embryonic cortical cell assessed as cell death at 10 uM incubated for 48 hrs by propidium iodide dye based spectrofluorometric analysis relative to control; format: toxicity; outline: as §3
[20] = Cytotoxicity against mouse brain Primary embryonic cortical cell assessed as cell death at 5 uM incubated for 24 hrs by propidium iodide dye based spectrofluorometric analysis relative to control; format: toxicity; outline: as §3
[21] = Cytotoxicity against mouse brain Primary embryonic cortical cell assessed as cell death at 2.5 uM incubated for 72 hrs by propidium iodide dye based spectrofluorometric analysis relative to control; format: toxicity; outline: as §3
[22] = Cytotoxicity against mouse brain Primary embryonic cortical cell assessed as cell death at 30 uM incubated for 48 hrs by propidium iodide dye based spectrofluorometric analysis relative to control; format: toxicity; outline: as §3
[23] = Cytotoxicity against mouse brain Primary embryonic cortical cell assessed as cell death at 5 uM incubated for 3 hrs by propidium iodide dye based spectrofluorometric analysis relative to control; format: toxicity; outline: as §3
[24] = Cytotoxicity against mouse brain Primary embryonic cortical cell assessed as cell death at 30 uM incubated for 3 hrs by propidium iodide dye based spectrofluorometric analysis relative to control; format: toxicity; outline: as §3
[25] = Cytotoxicity against mouse brain Primary embryonic cortical cell assessed as cell death at 2.5 uM incubated for 48 hrs by propidium iodide dye based spectrofluorometric analysis relative to control; format: toxicity; outline: as §3
[26] = Cytotoxicity against mouse brain Primary embryonic cortical cell assessed as cell death at 30 uM incubated for 6 hrs by propidium iodide dye based spectrofluorometric analysis relative to control; format: toxicity; outline: as §3
[27] = Cytotoxicity against mouse brain Primary embryonic cortical cell assessed as cell death at 10 uM incubated for 4 hrs by propidium iodide dye based spectrofluorometric analysis relative to control; format: toxicity; outline: as §3
[28] = Cytotoxicity against mouse brain Primary embryonic cortical cell assessed as cell death at 5 uM incubated for 2 hrs by propidium iodide dye based spectrofluorometric analysis relative to control; format: toxicity; outline: as §3
[29] = Cytotoxicity against mouse brain Primary embryonic cortical cell assessed as cell death at 30 uM incubated for 24 hrs by propidium iodide dye based spectrofluorometric analysis relative to control; format: toxicity; outline: as §3
[30] = Cytotoxicity against mouse brain Primary embryonic cortical cell assessed as cell death at 2.5 uM incubated for 2 hrs by propidium iodide dye based spectrofluorometric analysis relative to control; format: toxicity; outline: as §3
[31] = Cytotoxicity against mouse brain Primary embryonic cortical cell assessed as cell death at 10 uM incubated for 24 hrs by propidium iodide dye based spectrofluorometric analysis relative to control; format: toxicity; outline: as §3
[32] = Cytotoxicity against mouse brain Primary embryonic cortical cell assessed as cell death at 2.5 uM incubated for 6 hrs by propidium iodide dye based spectrofluorometric analysis relative to control; format: toxicity; outline: as §3
[33] = Cytotoxicity against mouse brain Primary embryonic cortical cell assessed as cell death at 5 uM incubated for 1 hr by propidium iodide dye based spectrofluorometric analysis relative to control; format: toxicity; outline: as §3
[34] = Cytotoxicity against mouse brain Primary embryonic cortical cell assessed as cell death at 10 uM incubated for 72 hrs by propidium iodide dye based spectrofluorometric analysis relative to control; format: toxicity; outline: as §3
[35] = Cytotoxicity against mouse brain Primary embryonic cortical cell assessed as cell death at 2.5 uM incubated for 4 hrs by propidium iodide dye based spectrofluorometric analysis relative to control; format: toxicity; outline: as §3
[36] = Cytotoxicity against mouse brain Primary embryonic cortical cell assessed as cell death at 10 uM incubated for 2 hrs by propidium iodide dye based spectrofluorometric analysis relative to control; format: toxicity; outline: as §3
[37] = Cytotoxicity against mouse brain Primary embryonic cortical cell assessed as cell death at 5 uM incubated for 4 hrs by propidium iodide dye based spectrofluorometric analysis relative to control; format: toxicity; outline: as §3
[38] = Cytotoxicity against mouse brain Primary embryonic cortical cell assessed as cell death at 30 uM incubated for 1 hr by propidium iodide dye based spectrofluorometric analysis relative to control; format: toxicity; outline: as §3
[39] = Cytotoxicity against mouse brain Primary embryonic cortical cell assessed as cell death at 30 uM incubated for 72 hrs by propidium iodide dye based spectrofluorometric analysis relative to control; format: toxicity; outline: as §3
[40] = Cytotoxicity against mouse brain Primary embryonic cortical cell assessed as cell death at 2.5 uM incubated for 3 hrs by propidium iodide dye based spectrofluorometric analysis relative to control; format: toxicity; outline: as §3
[41] = Cytotoxicity against mouse brain Primary embryonic cortical cell assessed as cell death at 30 uM incubated for 2 hrs by propidium iodide dye based spectrofluorometric analysis relative to control; format: toxicity; outline: as §3
[42] = Cytotoxicity against mouse brain Primary embryonic cortical cell assessed as cell death at 5 uM incubated for 48 hrs by propidium iodide dye based spectrofluorometric analysis relative to control; format: toxicity; outline: as §3
[43] = Cytotoxicity against mouse brain Primary embryonic cortical cell assessed as cell death at 5 uM incubated for 72 hrs by propidium iodide dye based spectrofluorometric analysis relative to control; format: toxicity; outline: as §3
[44] = target: T1, Amyloid-beta precursor protein; assay: Inhibition of amyloid beta 40 peptide (unknown origin) aggregation at 100 uM incubated for 2 hr by ThT fluorescence based spectrofluorimetric analysis relative to control; outline: as §1

T1 sequence (P05067 whole entry): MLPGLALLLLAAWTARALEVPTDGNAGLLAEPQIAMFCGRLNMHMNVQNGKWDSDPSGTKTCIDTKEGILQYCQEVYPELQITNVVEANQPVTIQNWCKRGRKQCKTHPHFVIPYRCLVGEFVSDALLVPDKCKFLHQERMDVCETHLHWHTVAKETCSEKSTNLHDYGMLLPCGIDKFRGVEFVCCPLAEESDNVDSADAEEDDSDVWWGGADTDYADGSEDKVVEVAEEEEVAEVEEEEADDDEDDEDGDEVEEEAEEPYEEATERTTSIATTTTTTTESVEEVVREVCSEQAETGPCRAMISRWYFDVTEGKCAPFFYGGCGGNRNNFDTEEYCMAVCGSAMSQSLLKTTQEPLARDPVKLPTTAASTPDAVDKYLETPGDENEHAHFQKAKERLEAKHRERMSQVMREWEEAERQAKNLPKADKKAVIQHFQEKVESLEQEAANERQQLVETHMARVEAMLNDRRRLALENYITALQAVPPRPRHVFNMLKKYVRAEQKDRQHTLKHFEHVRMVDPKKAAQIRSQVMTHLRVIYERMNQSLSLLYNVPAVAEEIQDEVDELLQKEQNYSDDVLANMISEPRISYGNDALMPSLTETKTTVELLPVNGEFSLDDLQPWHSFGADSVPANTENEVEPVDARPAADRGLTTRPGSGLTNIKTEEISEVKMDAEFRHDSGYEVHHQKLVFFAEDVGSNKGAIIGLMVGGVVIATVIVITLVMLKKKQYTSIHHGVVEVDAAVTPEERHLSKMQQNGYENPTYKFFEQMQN

Compound: Cc1ccc(NC[C@@H]2CCCN3CCCC[C@H]23)c2c(=O)c3ccccc3sc12
IC50 [1]: 28 µM
IC50 [2]: 12.4 µM

Compound: Cc1ccc(NCC[C@@H]2CCCN3CCCC[C@H]23)c2c(=O)c3ccccc3sc12
viability at 10 µM [3]: 78%
IC50 [4]: 46 µM
IC50 at 24 h [5]: 7.22 µM
inhibition [6]: > 80%
IC50 [2]: 12.4 µM

Compound: O=c1c2ccccc2sc2c([N+](=O)[O-])ccc(NCCC[C@@H]3CCCN4CCCC[C@H]34)c12
Activity [7]: 5.7%
inhibition [8]: 22%
Activity [9]: 31%
Activity [10]: -3.1%
Activity [11]: 5.2%
Activity [12]: 0.3%
Activity [13]: 42%
IC50 [1]: 13 µM
Activity [14]: 6.4%
Activity [15]: 51%
Activity [16]: 35.9%
Activity [17]: 6.6%
Activity [18]: 85.5%
Activity [19]: 79.1%
Activity [20]: 77%
Activity [21]: 79.6%
Activity [22]: 82.9%
Activity [23]: 5%
Activity [24]: 29.7%
Activity [25]: 83.3%
Activity [26]: 54.3%
Activity [27]: 16.2%
Activity [28]: 2.9%
Activity [29]: 82.1%
Activity [30]: 3.1%
Activity [31]: 86.1%
Activity [32]: 5.2%
Activity [33]: 1.6%
Activity [34]: 74.8%
Activity [35]: 4.7%
Activity [36]: 1.7%
Activity [37]: 4.3%
Activity [38]: 11.6%
Activity [39]: 80.8%
Activity [40]: 3.7%
Activity [41]: 19.1%
Activity [42]: 72.4%
Activity [43]: 79.4%

More lines, main results first:

IC50 [4]: 16 µM
inhibition [44]: 55%
Compound: CCN(CC)CCCNc1ccc(C)c2oc3ccccc3c(=O)c12

IC50 [4]: 10.9 µM
IC50 [1]: 24 µM
Compound: CCN(CC)CCNc1ccc(C)c2sc3ccccc3c(=O)c12 [LUCANTHONE]
IC50 [2]: 12.4 µM
